From publication PMC3158287 (Nature chemical biology, 2011)
Positions count from the first letter of the chain named. Like-named read-outs stand apart in the source and are kept apart here.

Tests used:
[1] = system: HCT-116 p21^−/− cells; experiment: Cell viability assay, HCT-116 p21-/-; type: cell-based, human; details: GI50 after 48 h
In short: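 HCT-116 p21+/+ and p21−/− cells were seeded in 96-well plates and rested 24 h. A time-zero plate was read with CellTiter-Blue (resazurin) after 90 min at 37 °C, fluorescence 544 nm ex / 590 nm em. Serially diluted test compound was added as 4× solution. Viability was re-read at 48 h and GI50 derived. For coadministration, 10 μM 25-OHC was added with test compound at 250 nM or 10 nM.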

[2] = target: T1, OSBP^V582M (Homo sapiens, UniProt P22059, V582M); experiment: [3H]25-OHC binding assay, OSBP V582M mutant
T1 sequence (P22059 1-807 V582M): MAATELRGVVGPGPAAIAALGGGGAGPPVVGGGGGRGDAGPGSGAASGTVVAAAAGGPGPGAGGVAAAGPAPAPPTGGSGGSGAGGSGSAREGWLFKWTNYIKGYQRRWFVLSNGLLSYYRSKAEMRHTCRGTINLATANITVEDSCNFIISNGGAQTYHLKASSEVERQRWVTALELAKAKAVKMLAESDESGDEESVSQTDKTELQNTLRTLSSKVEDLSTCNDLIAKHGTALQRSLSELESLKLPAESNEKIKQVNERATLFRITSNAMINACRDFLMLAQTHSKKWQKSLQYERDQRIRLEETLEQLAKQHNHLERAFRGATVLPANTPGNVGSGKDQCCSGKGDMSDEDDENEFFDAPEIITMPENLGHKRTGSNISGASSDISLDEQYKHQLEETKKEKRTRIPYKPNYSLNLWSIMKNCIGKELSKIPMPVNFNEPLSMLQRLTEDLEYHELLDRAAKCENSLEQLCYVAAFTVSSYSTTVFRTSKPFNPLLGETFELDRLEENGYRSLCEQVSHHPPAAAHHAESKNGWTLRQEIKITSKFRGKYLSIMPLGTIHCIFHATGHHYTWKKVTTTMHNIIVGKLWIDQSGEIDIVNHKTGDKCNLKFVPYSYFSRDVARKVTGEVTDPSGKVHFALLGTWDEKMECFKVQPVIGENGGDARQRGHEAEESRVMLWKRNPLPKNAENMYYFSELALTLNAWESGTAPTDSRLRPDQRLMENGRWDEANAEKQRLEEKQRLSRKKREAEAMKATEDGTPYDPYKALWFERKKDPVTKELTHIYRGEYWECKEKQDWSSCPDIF

[3] = target: T2, OSBP (Homo sapiens, UniProt P22059); experiment: OSBP localization by immunofluorescence microscopy, HCT-116; type: cell-based; details: HCT-116 cells, 4 h; 5 μM schweinfurthin A, 10 nM OSW-1, 20 nM cephalostatin 1
T2 sequence (P22059 1-807): T1 sequence (P22059 1-807 V582M) with M582V
In short: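 Cells on coverslips were grown 72 h, then given test compound or vehicle (4 h for HCT-116). They were fixed 10 min in 3.7% formaldehyde/PBS and permeabilised 5 min in 0.5% Triton X-100. Blocking used Image-iT FX, then 1% BSA/PBS. Rabbit anti-OSBP (N-terminus) and mouse anti-p230 were applied overnight at 4 °C, then Alexa Fluor secondaries for 60 min with Hoechst 33258. Imaging was by confocal microscopy.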

[4] = target: T3, OSBP^M446W (Homo sapiens, UniProt P22059, M446W); experiment: [3H]25-OHC binding assay, OSBP M446W mutant
T3 sequence (P22059 1-807 M446W): T1 sequence (P22059 1-807 V582M) with M446W, M582V

[5] = system: HeLa cells overexpressing wild-type OSBP; experiment: Overexpression-viability assay, wild-type OSBP-Myc-His; type: cell-based, human; details: 48 h, versus lacZ

Row | Compound | p21^−/− selectivity of growth inhibition (HCT-116 p21^−/− versus wild-type) [1] | Ki [2] | OSBP localization [3] | Ki [4] | Desensitization factor by OSBP overexpression (relative GI30) [5] | Ki ([2]; read-out: Ki, OSBP^V582M, competition with [3H]25-OHC, mean ± s.d.) | Ki ([4]; read-out: Ki, OSBP^M446W, competition with [3H]25-OHC, mean ± s.d.)
1 | CC(C)=CCC/C(C)=C/Cc1c(O)cc(/C=C/c2cc(O)c3c(c2)C[C@@H]2C(C)(C)[C@H](O)[C@H](O)C[C@@]2(C)O3)cc1O [schweinfurthin A] | selectively growth-inhibitory | 37 nM | accumulate at perinuclear positions with a large degree of co-localization with the trans-Golgi marker p230 | 60 nM | 2–5 | – | –
2 | COc1ccc(C(=O)O[C@H]2[C@H](O[C@@H]3[C@@H](OC(C)=O)[C@H](O[C@H]4C[C@H]5[C@@H]6CC=C7C[C@@H](O)CC[C@]7(C)[C@H]6CC[C@]5(C)[C@@]4(O)[C@H](C)C(=O)CCC(C)C)OC[C@@H]3O)OC[C@@H](O)[C@@H]2O)cc1 [OSW-1] | selectively growth-inhibitory | – | localize to a perinuclear position that did not localize with p230 | – | 2–5 | 46 nM | 18 nM
